# High-throughput results: PubChem, The Scripps Research Institute Molecular Screening Center
# Most compounds without a hit are left out; they make up all but 2.7% or so of the library.
# OXTR potentiate – potentiators of human oxytocin receptor. CHO-OTR cells, Fluo-8 calcium fluorescence, potentiator mode; 0% = oxytocin EC15, 100% = EC100. activation, % at 3 µM. actives 0.061% (n = 320,000). AID 2445;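 active = activation above that plate's cutoff, the mean activation of tested compounds plus 3 SD, cut at about 6.6% in these data, passing the limit was not always enough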;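 note: 100% uses oxytocin at 75 nM as the full agonist control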
# Target sequence (P30559 whole entry, looked up): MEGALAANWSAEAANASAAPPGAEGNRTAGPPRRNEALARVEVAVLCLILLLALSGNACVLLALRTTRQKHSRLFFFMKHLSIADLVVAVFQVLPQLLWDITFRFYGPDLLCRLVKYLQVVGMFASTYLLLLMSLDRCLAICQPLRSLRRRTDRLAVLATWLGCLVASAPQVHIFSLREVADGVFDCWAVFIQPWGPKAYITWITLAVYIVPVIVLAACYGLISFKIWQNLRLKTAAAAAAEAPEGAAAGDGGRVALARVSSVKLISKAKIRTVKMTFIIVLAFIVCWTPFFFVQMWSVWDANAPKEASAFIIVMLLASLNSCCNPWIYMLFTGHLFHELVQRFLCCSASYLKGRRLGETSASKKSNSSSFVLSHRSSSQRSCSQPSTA
#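 test system = CHO-OTR cells, human receptor | compound = single-point 3.0 µM | schedule = 6 min compound pre-incubation at room temperature, 100 s kinetic read | signal = Fluo-8 no-wash calcium dye fluorescence, excitation 470-495 nm, emission 515-575 nm | repeats = single well per compound, singlicate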
# OX1R antag-1 – blocks the human orexin 1 receptor; AID 434989; O43613; CHO/OX1R cells, Fluo-8 calcium fluorescence, orexin A; inhibition, % at 5 µM; actives 0.43% (n = 330,000);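 active = inhibition above its plate's threshold, mean inhibition of all tested compounds on the plate plus 3 SD, cut at about 37% in these data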;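 note: 0% = orexin A challenge wells and 100% = SB-334867-A antagonist wells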
# V1R ag counter – activates human V1a receptor in oxytocin agonist counter-screen. CHO-V1R cells, Fluo-8 calcium fluorescence, agonist mode; 0% DMSO, 100% 3 nM vasopressin. activation, % at 3 µM. actives 0.25% (n = 320,000). AID 2797;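 active = activation above the mean activation of all tested compounds plus 3 SD, per screening run, cut at about 20% in these data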;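 note: signal is peak over basal fluorescence ratio across a 100 second FLIPR read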
# OX1R antag-2 – antagonists of human orexin 1 receptor (OX1R); OX1R-expressing cells, FRET antagonist read-out; actives 1.8% (n = 330,000); inhibition, % at 6.6 µM; in the data active = inhibition mostly above about 38%, no sharp cut-off; inactive = mostly below about 40%;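 note: 0% = agonist challenge alone and 100% = reference antagonist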
# OXTR agonist – human OXTR agonism | CHO-OTR cells, Fluo-8 calcium fluorescence; normalized: DMSO 0%, oxytocin 100% | activation, % at 3 µM | actives 0.32% (n = 320,000);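 active = activation above the mean of all tested compounds plus 3 SD, cutoff set per screening run, cut at about 20% in these data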;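 note: peak over basal fluorescence ratio from a 100 s FLIPR kinetic read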
# CHO parental Ca – counter-screen: ATP calcium response change in parental CHO cells. actives 0.63% (n = 330,000). AID 463079. inhibition, % at 5.6 µM. parental CHO-K1, ATP-induced calcium, Fluo-8 fluorescence;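 active = inhibition above that plate's mean sample inhibition plus 3 SD, cut at about 26% in these data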;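 note: 0% = ATP-challenged DMSO wells and 100% = DMSO wells without ATP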
#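 Assay system: untransfected parental CHO cell line. Also added: ATP agonist challenge. Dosing: one dose, 5.6 µM nominal. Measured by: Fluo-8 fluorescence. Read-out: % inhibition. Benchmarks: ATP wells versus no-ATP DMSO wells. Repeats: no replicates.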
# OX1R Fluo8 conf – OX1R (human) antagonism, confirmed | inhibition, % at 5 µM | CHO/OX1R cells, orexin A calcium Fluo-8 fluorescence | shares compounds with OX1R antag-1 | actives 38% (n = 1,100); in the data active = inhibition above about 29%;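 note: 0% = agonist challenge alone and 100% = reference antagonist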
# CHO Ca triplic – counter-screen: parental CHO calcium response change, triplicate | AID 492965 | inhibition, % at 5.6 µM | actives 9.3% (n = 1,100) | parental CHO-K1, ATP-induced calcium, Fluo-8 fluorescence | shares compounds with OX1R antag-1;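 active = inhibition above a per-plate limit, the mean inhibition of that plate's test compounds plus 3 SD, cut at about 25% in these data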;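 note: 0% = ATP challenge with DMSO and 100% = DMSO without ATP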
# The depositor's hits bear a star; / = no result given.
SMILES,OXTR potentiate,OX1R antag-1,V1R ag counter,OX1R antag-2,OXTR agonist,CHO parental Ca,OX1R Fluo8 conf,CHO Ca triplic
O=C(O)c1ccc(NC(=O)c2ccccc2NC(=O)c2ccccc2Br)cc1,-7,13,-1,-5,1,6,/,/
CCN(CC)c1ccc(C(=O)N/N=C/c2ccc(OC)cc2OC)cc1,-4,41*,-1,77,-2,-31,34*,-11
CCOC(=O)c1cc2c(C)n(-c3ccc(OCC)cc3)c(C)c2ccc1=O,-5,-32,1,26,1,-13,/,/
CC1CCCCN1CCNC(=O)C1CCN(S(=O)(=O)c2cccc3nsnc23)CC1 (stereo unspecified),-8,-1,0,34,0,-17,/,/
Cc1ccc(-c2noc(CSc3nnc(Cc4ccccc4)n3-c3cccc(C)c3)n2)cc1,-2,31,3,14,2,-25,/,/
Fc1ccc2cc(-c3ccsc3)ncc2c1,4,-30,-1,9,-2,-4,/,/
CCN(CC)c1ccc(C=C2C(=O)OC(c3ccccc3)OC2=O)cc1 (stereo unspecified),-6,-9,1,7,1,4,/,/
Fc1ccc(-c2cc(C(F)(F)C(F)F)[nH]n2)cc1,-21,27,32*,9,39*,10,37*,19
COc1ccc(NC(=O)CSc2nnc(-c3ccoc3C)n2CCc2ccccc2)cc1,-20,32,1,65,-1,-31,9,-8
NS(=O)(=O)c1ccc(CCNC(=O)COC(=O)CCc2c[nH]c3ccccc23)cc1,-6,32,3,12,5,-9,15,-8
CC1CC(=O)Nc2ccccc2N1C(=O)Cn1cnc2ccccc2c1=O (stereo unspecified),-1,8,0,3,1,-3,/,/
COc1cc(S(=O)(=O)N(CCc2ccccc2)Cc2cccs2)ccc1-n1cnnn1,-13,52*,2,12,2,14,3,10
COc1ccc2c(COC(=O)c3cccc(S(=O)(=O)NCC(C)C)c3)cc(=O)oc2c1,-28,46*,7,34,7,15,42*,5
Cc1ccc(-c2ocnc2C(=O)Nc2ccccc2NC(=O)c2ccccn2)cc1,-8,-29,0,20,-1,-22,/,/
Cc1nc2c(ccc3nc(NC(=O)C(c4ccccc4)c4ccccc4)sc32)s1,-8,-4,0,17,1,6,/,/
O=C(COc1ccc(F)cc1Br)NCc1nnc2ccccn12,1,0,6,2,0,-14,/,/
CCc1nccn1S(=O)(=O)c1ccc2ccc(C)cc2c1,-14,56*,0,16,-1,-11,4,3
O=C(OCc1cccc([N+](=O)[O-])c1)c1cc2ccccc2oc1=O,3,45,0,9,0,-12,-7,0
COc1ccc(-n2cc([N+](=O)[O-])c(=O)c3ccc(Cl)cc32)cc1,-3,-21,0,9,-2,-4,/,/
COc1ccc(C(=O)Nc2cc(OC)ccc2OC)cc1,-3,-24,-2,27,-2,-15,/,/
CCN(CC)S(=O)(=O)c1cccc(C(=O)/C=C2/N(C)c3ccccc3C2(C)C)c1,-11,27,0,27,0,13,0,8
COc1ccc(NC(=O)C(=O)NCCC2CCCCN2S(=O)(=O)c2ccccc2)cc1 (stereo unspecified),-1,-24,0,11,-2,-9,/,/
CC(C)(C)c1ccc(C(=O)NCC2CCCN2S(=O)(=O)c2ccccc2)cc1 (stereo unspecified),-2,-32,0,23,-2,-15,/,/
O=C1CC(Nc2ccc(N3CCOCC3)cc2)C(=O)N1c1ccccc1 (stereo unspecified),-4,-13,1,48,2,8,/,/
Cc1onc(-c2c(Cl)cccc2Cl)c1COC(=O)c1ccc(Cl)cc1[N+](=O)[O-],2,-22,1,18,-1,1,/,/
SMILES,OXTR potentiate,OX1R antag-1,V1R ag counter,OX1R antag-2,OXTR agonist,CHO parental Ca,OX1R Fluo8 conf,CHO Ca triplic
CS(=O)(=O)N(Cc1ccco1)CC(O)Cn1c2ccccc2c2ccccc21 (stereo unspecified),-24,51*,14,37,14,9,30*,-1
CC1=C/C(=C(/c2ccc(O)c(C)c2)c2ccccc2S(=O)(=O)O)C=CC1=O,-2,-3,0,16,0,-1,/,/
Cc1cccc(OCCC(=O)NNC(=O)c2ccoc2C)c1,4,4,1,0,-1,-11,/,/
O=S(=O)(c1ccc(N2CCN(c3ccc(F)cc3)CC2)cc1)N1CCCC1,0,-8,1,4,0,-15,/,/
COc1ccc(NC(=O)c2cc(-c3ccccc3Cl)on2)cc1OC,-10,37,2,41,-1,-25,30*,-3
COc1ccc(S(=O)(=O)n2nc(OC(=O)c3c(-c4ccccc4Cl)noc3C)cc2N)cc1,-7,36,2,41,2,4,-8,-13
Cc1cc(Cl)ccc1OCC(=O)Nc1cccnc1,-5,-10,4,13,4,-12,/,/
O=C(Nc1ccc(F)cc1)c1cc(-c2ccccn2)nc2c(Cl)cccc12,-7,-5,0,6,0,-1,/,/
O=C(Nc1ccc2nc3n(c(=O)c2c1)CCCCC3)C(=O)N1CCN(c2ccccc2F)CC1,-3,-19,0,5,-1,-30,/,/
O=C(NC1CC2CCCC(C1)N2Cc1cccs1)c1ccc([N+](=O)[O-])cc1 (stereo unspecified),-12,-16,0,43,-2,-19,/,/
CCc1sc(C(=O)Nc2ccc(NC(C)=O)cc2)cc1C,-1,-15,1,11,0,-6,/,/
Cc1c(Cl)cnc(NC(=O)COC(=O)[C@H](C)NC(=O)c2ccccc2)c1Cl,1,-18,1,11,0,-15,/,/
COc1ccc(-c2cc(C(F)(F)F)n3ncc(C(=O)N4CCCCC4c4cccnc4)c3n2)cc1 (stereo unspecified),-6,-32,-1,0,-1,-25,/,/
N#Cc1c(C(F)(F)F)cc(-c2ccco2)nc1SCc1ccccn1,-6,44,7,5,10,21,-18,3
COc1ccc(NC(=S)NC(=O)Cc2ccccc2)cc1,-4,-20,9,-8,5,-12,/,/
